Experimental data reported in ChEMBL document CHEMBL1142316, “Synthesis and biological evaluation of bengacarboline derivatives” (Bioorg Med Chem Lett, 2008).
pIC50: −log10 of the molar value. Active and inactive are the calls of the source. No cut-off for these calls is given here.

Columns and labels:
A549 [1] = assay: Cytotoxicity against human A549 cells after 72 hrs; format: functional, cell-based; settings: A549, 72 h
How it was run: (§1)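 Cells (ATCC) were exposed in log-phase growth for 72 h to compound across 10 µM to 10 nM in RPMI with 10% FCS, 4 mM glutamine, penicillin/streptomycin and fungizone, at 37 °C under 5% CO2. Viability was read as ATP from viable cells by luminescence kit. IC50 is the dose cutting ATP release by 50%.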

BXPC-3 = assay: Cytotoxicity against human BxPC3 cells after 72 hrs; format: functional, cell-based; settings: BXPC-3, 72 h; how it was run: as §1
LoVo = assay: Cytotoxicity against human LoVo cells after 72 hrs; format: functional, cell-based; how it was run: as §1
MCF7 = assay: Cytotoxicity against human MCF7 cells after 72 hrs; format: functional, cell-based; settings: MCF7, 72 h; how it was run: as §1
[2] = Cytotoxicity against human Namalwa cells after 72 hrs; format: functional, cell-based; settings: NAMALVA; how it was run: as §1
SK-OV-3 = assay: Cytotoxicity against human SKOV3 cells after 72 hrs; format: functional, cell-based; settings: SK-OV-3, 72 h; how it was run: as §1
[3] = molecular target: DNA topoisomerase 2-alpha (Homo sapiens, UniProt P11388); assay: Inhibition of topoisomerase 2 mediated DNA relaxation
[4] = Inhibition of topoisomerase by kinetoplast DNA decatenation assay at 100 uM
A549 [5] = assay: Cell cycle arrest in human A549 cells by accumulation at S phase after 48 hrs by flow cytometry; format: functional, cell-based
How it was run: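 A549 cells were seeded at 1.3 × 10^4 cells/cm², then drug-treated. They were stained with propidium iodide and read by flow cytometry on the […] channel. G1, S and G2/M fractions were obtained by deconvolution.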

DNA topoisomerase 1 = molecular target: T1, DNA topoisomerase 1 (Homo sapiens, UniProt P11387); assay: Inhibition of topoisomerase 1-mediated DNA relaxation
T1 sequence (P11387 whole entry): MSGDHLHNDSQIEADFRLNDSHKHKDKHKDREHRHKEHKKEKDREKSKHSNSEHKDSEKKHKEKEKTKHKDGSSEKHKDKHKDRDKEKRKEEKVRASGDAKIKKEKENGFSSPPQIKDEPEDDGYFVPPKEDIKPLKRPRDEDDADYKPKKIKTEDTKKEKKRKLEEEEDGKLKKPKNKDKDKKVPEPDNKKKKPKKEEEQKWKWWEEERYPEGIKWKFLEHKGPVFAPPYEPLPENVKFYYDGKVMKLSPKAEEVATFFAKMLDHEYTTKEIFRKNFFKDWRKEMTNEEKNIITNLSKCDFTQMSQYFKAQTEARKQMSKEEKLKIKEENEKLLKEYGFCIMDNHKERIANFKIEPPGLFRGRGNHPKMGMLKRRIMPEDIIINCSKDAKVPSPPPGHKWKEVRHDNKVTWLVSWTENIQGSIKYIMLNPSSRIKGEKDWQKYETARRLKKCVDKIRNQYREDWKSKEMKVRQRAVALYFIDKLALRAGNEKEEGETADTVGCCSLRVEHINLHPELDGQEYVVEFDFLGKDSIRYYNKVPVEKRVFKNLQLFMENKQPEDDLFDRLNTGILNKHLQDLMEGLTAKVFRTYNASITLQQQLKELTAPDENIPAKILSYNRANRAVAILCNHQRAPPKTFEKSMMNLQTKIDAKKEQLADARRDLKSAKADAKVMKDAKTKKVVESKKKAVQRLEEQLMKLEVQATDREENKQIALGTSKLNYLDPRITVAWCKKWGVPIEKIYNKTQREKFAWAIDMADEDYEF
How it was run: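 Supercoiled plasmid DNA (200 ng) was incubated 20 min at 37 °C with the minimum purified topoisomerase I needed for full relaxation, with or without drug at 1, 3.2, 10 or 100 µM. The reaction was stopped with SDS–proteinase K, and products were resolved by agarose gel electrophoresis.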

[6] = Inhibition of topoisomerase by kinetoplast DNA decatenation assay
V79 = assay: Effect on DNA damage in Chinese hamster V79 cells at 10 uM after 1 hr by comet assay relative to control; format: functional, cell-based; settings: Cricetulus griseus
How it was run: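 Cells were treated for 1 h at 10 µM. Controls carried 1% DMSO, matching the drug samples. Strand breaks were scored by comet assay, with representative photomicrographs (10×) of each full slide.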

P388 [7] = assay: Antitumor activity in mouse P388 cells xenografted mouse at 10 mg/kg, ip for 4 days; format: functional, organism-based; design: dose 10 mg/kg
How it was run: (§2)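 Compounds were given ip at 10 or 20 mg/kg per injection, once daily for 4 days. Antitumor activity and toxicity were both recorded.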

P388 [8] = assay: Antitumor activity in mouse P388 leukemia model at 20 mg/kg, ip for 4 days; format: functional, organism-based; design: dose 20 mg/kg; how it was run: as §2
Mus musculus = assay: Toxicity in P388 cells xenografted mouse at 10 to 20 mg/kg, ip for 4 days; format: organism-based; design: dose 10-20 mg/kg, route intraperitoneal; settings: in vivo, 96 h; how it was run: as §2
[9] = Displacement of ethidium bromide from DNA
[10] = Displacement of Hoechst 33258 from DNA
CEM/C2 = assay: Cytotoxicity against human topoisomerase 1 mutant CEM/C2 cells; format: functional, cell-based; how it was run: as §1
CCRF-CEM = assay: Cytotoxicity against human CEM cells; format: functional, cell-based; how it was run: as §1
HL-60 = assay: Cytotoxicity against human HL60 cells; format: functional, cell-based
[11] = Cytotoxicity against human HL60/MX2 cells; format: functional, cell-based

Sequence of DNA topoisomerase 2-alpha (P11388 whole entry): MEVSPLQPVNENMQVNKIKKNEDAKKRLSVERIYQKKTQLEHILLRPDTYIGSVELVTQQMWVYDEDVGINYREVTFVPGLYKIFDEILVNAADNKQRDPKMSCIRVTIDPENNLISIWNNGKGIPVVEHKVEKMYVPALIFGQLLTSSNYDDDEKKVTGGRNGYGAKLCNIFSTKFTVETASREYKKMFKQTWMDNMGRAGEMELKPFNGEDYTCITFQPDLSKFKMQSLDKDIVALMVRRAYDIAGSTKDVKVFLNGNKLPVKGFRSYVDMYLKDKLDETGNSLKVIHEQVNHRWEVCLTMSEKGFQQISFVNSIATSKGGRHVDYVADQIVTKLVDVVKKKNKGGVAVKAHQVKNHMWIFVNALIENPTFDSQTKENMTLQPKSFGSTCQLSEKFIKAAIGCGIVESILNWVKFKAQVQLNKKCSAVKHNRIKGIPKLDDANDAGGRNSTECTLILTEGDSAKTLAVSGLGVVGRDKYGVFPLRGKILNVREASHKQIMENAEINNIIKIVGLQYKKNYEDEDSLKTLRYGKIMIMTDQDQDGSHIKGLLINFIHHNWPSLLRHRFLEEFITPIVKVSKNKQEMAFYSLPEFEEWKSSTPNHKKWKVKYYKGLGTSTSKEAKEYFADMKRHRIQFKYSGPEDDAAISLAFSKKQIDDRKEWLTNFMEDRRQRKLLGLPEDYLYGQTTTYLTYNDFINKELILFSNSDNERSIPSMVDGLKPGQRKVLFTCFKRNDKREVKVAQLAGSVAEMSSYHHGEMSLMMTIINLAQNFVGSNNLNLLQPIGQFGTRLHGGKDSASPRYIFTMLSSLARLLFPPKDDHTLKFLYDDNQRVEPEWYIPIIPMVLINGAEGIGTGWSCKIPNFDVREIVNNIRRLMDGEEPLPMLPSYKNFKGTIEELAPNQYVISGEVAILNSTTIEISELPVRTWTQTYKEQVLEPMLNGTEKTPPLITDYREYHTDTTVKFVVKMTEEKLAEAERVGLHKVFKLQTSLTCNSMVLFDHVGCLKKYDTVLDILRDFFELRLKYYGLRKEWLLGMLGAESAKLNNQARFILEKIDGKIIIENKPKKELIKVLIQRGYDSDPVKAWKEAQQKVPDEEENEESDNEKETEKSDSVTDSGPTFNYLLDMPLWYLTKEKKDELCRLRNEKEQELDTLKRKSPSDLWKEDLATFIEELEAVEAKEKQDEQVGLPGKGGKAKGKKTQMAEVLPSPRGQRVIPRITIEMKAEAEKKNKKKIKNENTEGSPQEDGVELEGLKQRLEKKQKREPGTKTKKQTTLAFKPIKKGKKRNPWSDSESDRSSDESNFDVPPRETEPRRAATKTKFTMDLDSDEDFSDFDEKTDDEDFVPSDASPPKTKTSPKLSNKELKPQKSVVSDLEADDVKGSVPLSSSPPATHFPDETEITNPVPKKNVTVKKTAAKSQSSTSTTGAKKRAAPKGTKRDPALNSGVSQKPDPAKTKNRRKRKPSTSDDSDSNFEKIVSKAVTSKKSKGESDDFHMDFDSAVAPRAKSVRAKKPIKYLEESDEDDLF

Row | pIC50 [3] | pIC50 (DNA topoisomerase 1) | pIC50 [6] | Activity [9] | Activity [10] | SMILES | pIC50 (A549 [1]) | pIC50 (BXPC-3) | pIC50 (LoVo) | pIC50 (MCF7) | pIC50 [2] | pIC50 (SK-OV-3) | Activity (A549 [5]) | Activity (V79) | Activity (P388 [7]) | Activity (P388 [8]) | Activity (Mus musculus) | other results
1 | < 4.00 | – | – | – | – | NCCc1c(C2(c3c[nH]c4ccccc34)NCCc3c2[nH]c2ccccc32)[nH]c2ccccc12 (stereo not given) [BENGACARBOLINE] | 5.15 | 5.00 | 5.00 | 5.07 | < 5.00 | < 5.00 | Active | – | – | – | – | Activity [4]: inactive
2 | 4.72 | 5.05 | 4.70 | inactive | inactive | NCCc1c(C(c2[nH]c3cc(Br)ccc3c2CCNC(=O)C(F)(F)F)c2cn(S(=O)(=O)c3ccccc3)c3ccccc23)[nH]c2cc(Br)ccc12 (stereo not given) | 5.30 | 5.44 | 5.35 | 5.31 | 5.46 | 5.19 | Dose-dependent effect | Active | Non-toxic | Non-toxic | Non-toxic | –
3 | 4.89 | 5.10 | 4.70 | inactive | inactive | NCCc1c(C(c2[nH]c3cc(Br)ccc3c2CCNC(=O)C(F)(F)F)c2c[nH]c3ccccc23)[nH]c2cc(Br)ccc12 (stereo not given) | 5.34 | 5.29 | 5.30 | 5.38 | 5.27 | 5.19 | Dose-dependent effect | Active | Non-toxic | Non-toxic | Non-toxic | pIC50 (CEM/C2): 5.25; pIC50 (CCRF-CEM): 5.26; pIC50 (HL-60): 5.06; pIC50 [11]: 5.00
